An excerpt weighted towards active compounds, which were near 2.6% of everything screened.
RanGTP-Imp inh = inhibitors of RanGTP-importin-beta interaction, primary screen, biochemical, FRET, CFP-Ran, YFP-importin-beta, homogeneous. inhibition, % (concentration not given with the values). actives 1.1% (n = 300,000). cell-free CFP-Ran/YFP-importin-beta FRET ratio. AID 2216;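 active = more than half of the replicate wells show a fall in the fluorescence ratio signal beyond about 16%, limit read from the data, passing the limit was not always enough; inconclusive = exactly half of the replicate wells pass the set limit; inactive = fewer than half of replicates pass the limit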;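 note: 0% = DMSO wells and 100% = Ran loaded with GDP instead of GTP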
Runt-SMMHC FRET = inhibitors of human RUNX1 Runt domain binding to CBFb-SMMHC. AID 1434. Cerulean-Runt/Venus-CBFb-SMMHC FRET ratio 530/480, 1 h. actives 0.74% (n = 220,000). inhibition, % at 20 µM;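 active = mean inhibition across duplicate retests at 20 µM reaching about 50%, limit read from the data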;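 note: 0% = DMSO wells and 100% = wells with excess untagged CBFb-SMMHC; inhibitors lower the FRET ratio by blocking Runt binding to CBFb-SMMHC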
Target sequence (Q01196 whole entry, looked up, the tested form may be a part): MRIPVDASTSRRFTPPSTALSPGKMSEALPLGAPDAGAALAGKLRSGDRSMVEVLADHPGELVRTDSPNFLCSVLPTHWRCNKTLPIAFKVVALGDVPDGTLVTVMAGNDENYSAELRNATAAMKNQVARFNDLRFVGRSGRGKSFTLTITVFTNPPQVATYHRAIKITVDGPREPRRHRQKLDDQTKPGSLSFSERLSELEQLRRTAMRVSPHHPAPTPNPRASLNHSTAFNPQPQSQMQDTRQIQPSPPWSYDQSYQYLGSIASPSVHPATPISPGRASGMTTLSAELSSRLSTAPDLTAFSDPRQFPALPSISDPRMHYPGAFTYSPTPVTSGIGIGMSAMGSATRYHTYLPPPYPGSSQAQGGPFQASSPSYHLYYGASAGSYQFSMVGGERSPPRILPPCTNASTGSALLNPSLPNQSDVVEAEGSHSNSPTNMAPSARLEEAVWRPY
Target sequence (Q13951 whole entry, looked up, the tested form may be a part): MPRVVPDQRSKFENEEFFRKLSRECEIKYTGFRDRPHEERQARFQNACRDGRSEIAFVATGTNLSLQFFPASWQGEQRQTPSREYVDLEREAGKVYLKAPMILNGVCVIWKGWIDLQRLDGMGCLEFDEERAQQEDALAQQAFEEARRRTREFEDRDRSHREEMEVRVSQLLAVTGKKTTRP
IMP-1 inhibitor = blocks Pseudomonas aeruginosa IMP-1 metallo-beta-lactamase | actives 0.45% (n = 290,000) | AID 1556 | inhibition, % at 5.6 µM | purified IMP-1, nitrocefin hydrolysis, epi-absorbance fluorescence;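 active = inhibition above the mean plus 3 SD of all compounds in the same screening run, cut at about 4.5% in these data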;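 note: 0% = IMP-1 with DMSO and 100% = DMSO wells lacking enzyme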
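System – purified recombinant IMP-1 beta-lactamase · Input – IMP-1 dispensed at 0.2 nM · Timing – 15 min preincubation plus 25 min reaction at 25 °C · Signal – Epi-absorbance fluorescence, 480 nm excitation, 530 nm emission · Measure – percent IMP-1 inhibition derived from blank-referenced optical density · Controls – Enzyme-plus-DMSO low control, enzyme-free DMSO high control · Replication – singlicate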
VIM-2 inh = blocks Pseudomonas aeruginosa VIM-2 metallo-beta-lactamase; purified VIM-2, nitrocefin hydrolysis, epi-absorbance fluorescence; inhibition, % at 5.6 µM; actives 0.89% (n = 290,000);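 active = inhibition above the mean of all tested compounds plus 3 SD, cutoff set per screening run, cut at about 7.5% in these data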;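 note: red hydrolysis product quenches plate fluorescence so inhibitors raise well fluorescence; 0% = enzyme with DMSO and 100% = DMSO without enzyme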
Runt-CBFb FRET = inhibitors of human RUNX1 Runt domain binding to CBFb; actives 0.46% (n = 220,000); Cerulean-Runt/Venus-CBFb FRET ratio 530/480, 1 h; Q01196+Q13951; inhibition, % at 20 µM;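 active = inhibition over about 50% at 20 µM in the single-dose screen, limit read from the data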;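 note: 0% = DMSO wells and 100% = excess unlabeled CBFb competitor control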
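Measured by: fluorescence energy transfer, 422 nm excitation, 530/480 nm emission; test system: Cerulean-tagged RUNX1 Runt domain (FRET donor) fusion protein; buffer or medium: Tris pH 7.5 buffer with BSA; compound: one dose, 20 µM compound, 1% DMSO; times: two 1 h room-temperature incubations shielded from light; benchmarks: unlabeled CBFb 5 µM, positive control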
* = called active by the depositor; ? = inconclusive; nt = no result shown; + = active, no number.

SMILES | RanGTP-Imp inh | Runt-SMMHC FRET | IMP-1 inhibitor | VIM-2 inh | Runt-CBFb FRET
CCN(CC)C(=O)COc1ccc2c3c(c(=O)oc2c1C)CCCC3 | -4 | nt | 0 | 8.0* | nt
C=CCNC(=O)N1CCCC(C(=O)c2cccc(OC(C)C)c2)C1 (stereo not drawn) | 1 | nt | -2 | -1 | nt
OCCNc1nc(-c2cccnc2)nc2ccccc12 | 1 | 4 | -1 | 2 | 2
N#Cc1c2ccc(O)cc2n2ccccc12 | 19* | 86* | -3 | 3 | 20
Cc1ccc(Cn2c(=N)c(C#N)cc3c(=O)n4cccc(C)c4nc32)cc1 | 63* | nt | -2 | -2 | nt
Cc1ccc(S(=O)(=O)c2cc3c(=O)n4cc(C)ccc4nc3n(CC3CCCO3)c2=N)cc1 (stereo not drawn) | nt | 90* | nt | nt | 86*
Cc1cc(=O)oc2c3c(cc(OCC(=O)NCC4CCC(C(=O)O)CC4)c12)OC(C)(C)CC3 (stereo not drawn) | -1 | nt | -2 | -1 | nt
CCOC(=O)c1ccc(N2C(=O)C(O)=C(C(C)=O)C2c2ccc([N+](=O)[O-])cc2)cc1 (stereo not drawn) | 7 | nt | -1 | -1 | nt
CCn1c(=O)c(CCC(=O)N2CCOCC2)c(C)c2c(C)nn(-c3ccccc3)c21 | 1 | nt | -1 | 8.4* | nt
Nc1nc(-c2cc(O)ccc2[N+](=O)[O-])cc(-c2ccccc2)c1[N+](=O)[O-] | 34* | nt | -2 | -2 | nt
O=C(COC(=O)C1CCC1)NCCc1ccc(Cl)cc1Cl | 3 | nt | -1 | -1 | nt
COC(=O)Cn1c(CN2CCN(C(=O)c3ccco3)CC2)nc2c1c(=O)n(C)c(=O)n2C | 3 | nt | 1 | 4 | nt
CCOC(=O)CN=C/C(C(C)=O)=C(/C)O | 63* | 0 | -2 | -3 | 1
O=C(O)C/C(=C\c1cc2c(cc1Br)OCO2)c1nc2ccccc2s1 | 3 | nt | -4 | 8.8* | nt
Cc1ccccc1N1CCN(C2CCCN(C(=O)c3cn4cccc(C)c4n3)C2)CC1 (stereo not drawn) | -4 | nt | -2 | -1 | nt
CCN(CC(=O)Nc1c(F)cccc1F)C(=O)CN1C(=O)NC2(CCCC2)C1=O | -1 | nt | nt | nt | nt
Cc1ccc(N=Cc2nc(-c3ccc(C)cc3)oc2O)cc1 | 8 | -16 | -3 | -1 | -14
O=C(CCC(=O)c1cccs1)c1cccs1 | -3 | 3 | 4.6* | -2 | 0
Cn1c(C(=O)NC2CCCCCC2)cc2c(=O)n(C)c3ccccc3c21 | -1 | -12 | -3 | 2 | -14
COc1ccc(N=Nc2n(C)c3ccccc3[n+]2C)cc1 | -1 | -9 | -4 | -3 | -16
Cc1ccccc1NC(=S)C1=C(O)c2sccc2N(C)S1(=O)=O | 89* | 50* | -3 | -4 | 29
Cc1c(C(=O)OCc2ccc(F)cc2)sc2nc3n(c(=O)c12)CCC3 | 2 | nt | nt | nt | nt
CCN(CC)CCSc1nnc2c3ccccc3n(CCc3ccccc3)c2n1 | 1 | nt | -3 | 11* | nt
O=C(O)/C(=C\c1ccc(F)cc1)c1ccc(-c2ccccc2)cc1 | -3 | nt | 0 | 0 | nt
Cc1ccc(-c2ccc(/C=N/N3C(=O)C4C5C=CC(C6CC56)C4C3=O)o2)c([N+](=O)[O-])c1 (stereo not drawn) | -2 | 5 | -3 | -1 | 5
SMILES | RanGTP-Imp inh | Runt-SMMHC FRET | IMP-1 inhibitor | VIM-2 inh | Runt-CBFb FRET
CC(OC(=O)Cc1cccc(C(F)(F)F)c1)C(=O)Nc1ccc(Cl)cn1 (stereo not drawn) | 4 | nt | -2 | -1 | nt
Cc1c(Cl)cccc1N1CC(C)(C)C1=O | 3 | -1 | 0 | -2 | 14
CC(C)(C)Nc1c(-c2ccc(O)cc2)nc2ccc(Cl)cn12 | 4 | nt | -5 | 0 | nt
O=C(Oc1ccc(C(=S)N2CCOCC2)cc1Br)c1cc(Cl)ccc1Cl | 1 | -4 | -1 | -3 | nt
O=C(C1CCN(c2ncnc3c2sc2cccc(F)c23)CC1)N1CCOCC1 | 6 | -3 | -2 | 11* | 2
CCOC(=O)c1c(C)oc2c1cc(NS(=O)(=O)c1ccc(C(=O)O)cc1)c1ccccc12 | 1 | nt | 9.7* | 0 | nt
COc1ccc(NC(=O)CCCCC(=O)Nc2ccc(OC)cc2OC)c(OC)c1 | 4 | nt | nt | nt | nt
C=CCn1c(NS(=O)(=O)c2ccccc2)c(S(=O)(=O)c2ccc(C)cc2)c2nc3ccccc3nc21 | 76* | 4 | -2 | -2 | 1
CN1CC(=O)N(CC(=O)N2N=C(c3ccc(Cl)cc3)CC2c2ccco2)C1=O (stereo not drawn) | 3 | 9 | -4 | 0 | 11
N=c1c(C(=O)NCC2CCCO2)cc2c(=O)n3ccccc3nc2n1Cc1ccccc1 (stereo not drawn) | 180* | nt | -2 | 7 | nt
COC(=O)CNC(=O)COC(=O)/C=C/c1ccc2ccccc2n1 | 27* | -2 | -2 | -1 | 2
COc1cc2cc(C(=O)Nc3ccccc3)c(N)nc2cc1OC | 29* | 48 | -3 | -1 | 16
CN1C(=O)/C(=C\c2ccccc2F)Sc2ccc(C(=O)NC3CCN(Cc4ccccc4)CC3)cc21 | 5 | nt | 0 | 2 | nt
CCOC(=O)N1CCC(NC(=O)c2cc3cc4cc(OC)ccc4nc3o2)CC1 | 21* | 2 | -3 | -1 | -4
Cc1cc(S(=O)(=O)NCC(c2ccc3c(c2)OCO3)N2CCOCC2)ccc1F (stereo not drawn) | 3 | nt | nt | nt | nt
COc1ccccc1C(=O)NCCNc1ccc([N+](=O)[O-])cc1Cl | 0 | nt | 0 | 1 | nt
Nc1cccc2c1C(=O)N(CC(=O)NC13CC4CC(CC(C4)C1)C3)C2=O | 5 | 93* | -3 | -6 | 20
COC(=O)c1ccc(NC(=O)Cn2nc(C(=O)Nc3ccc(C)cc3)ccc2=O)cc1 | -2 | nt | 11* | 0 | nt
CCOC(=O)C1=CN(C)C=C(C(=O)OCC)C1c1ccsc1 | 53* | 99* | -2 | 0 | 122*
CC(C)c1c(C(=O)N/N=C/c2ccc(OCc3ccccc3)cc2)nnn1-c1nonc1N | + | nt | -2 | -1 | nt
COc1ccccc1-n1c(SCc2cc(=O)oc3cc(O)ccc23)nc2ccccc2c1=O | -2 | 70* | -3 | 0 | 34
Cc1cc(NC(=O)CSc2n[nH]c(=O)[nH]c2=O)ccc1Br | -3 | 0 | 0 | -1 | -2
CCOC(=O)c1cc2c(=O)n3ccccc3nc2n(CC(C)C)c1=NC(=O)c1ccco1 | 141* | 60* | -2 | 4 | 18
Cc1cccn2c(=O)c3cc(C(=O)NCCN4CCOCC4)c(=N)n(CCc4ccccc4)c3nc12 | 185* | 41 | -4 | 0 | 11
Cc1cn(-c2cc(NC(=O)c3ccc(C)c(NC(=O)c4cccc(-c5cn[nH]c(=O)c5)c4)c3)cc(C(F)(F)F)c2)cn1 | -3 | nt | 20* | 2 | nt
CC(C)[C@H](NC(=O)[C@@H]1Cc2c([nH]c3ccccc23)C2c3ccccc3C(=O)N21)C(=O)N1CCC[C@@H]1C(=O)O (stereo partly drawn) | 7 | nt | -1 | 0 | nt
CCN(CC)C(=O)CSc1nc(-c2cccs2)cc(-c2cccs2)c1C#N | 8 | 38 | -3 | -1 | 12
COc1ccc(-c2n[nH]c(=S)n2C2CCCCC2)cc1 | 6 | 11 | -3 | 7 | 9
CCOC(=O)CN1C(=O)/C(=C/c2ccccc2Br)Oc2ccccc21 | 4 | nt | -2 | -2 | nt
